Our source for the ED50 and Ratio values is ChEMBL document CHEMBL1131480, “Novel antipsychotic agents with dopamine autoreceptor agonist properties: synthesis and pharmacology of 7-[4-(4-phenyl-1-piperazinyl)butoxy]-3,4-dihydro-2(1H)-quinolinone derivatives” (1998).

Assay [1] relates to Dopamine D2 receptor (Mus musculus). The assay can be described thus: post-synaptic dopamine […] antagonist activity evaluated by inhibition of the apomorphine-induced stereotyped behavior in mice.
Assay [2] has as its target T1, Alpha-1 adrenergic receptor (Mus musculus) (UniProt P97714+P97717+P97718). The assay can be described thus: Inhibition of the lethal effects of noradrenaline in mice (alpha-1 induced adrenoceptor antagonist activity). It is filed as functional.
Assay [3] is filed under the species Mus musculus. In words: post-synaptic DA receptor antagonist activity was evaluated by inhibition of the apomorphine-induced stereotyped behavior in mice. inactive at single given dose. It is filed as functional. An outline of the steps:
(§1)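 Overnight-fasted mice (16-20 h), groups of 10, given compound orally 1 h before apomorphine 1.5 mg/kg sc in 0.9% saline. Stereotypy observed for 1 min every 10 min over 40 min, starting 20 min post-apomorphine, scored by a published scale. ED50 with 95% confidence limits by linear regression, µmol/kg po.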

The species named for assay [4] is Rattus norvegicus. The assay can be described thus: Inhibition of the APO-induced stereotyped behavior in rats.
The species entered for assay [5] is Mus musculus. In words: Inhibition of the GBL-induced increase in DOPA accumulation in mice(DA auto receptor agonist activity). It is filed as functional.
For assay [6], the species on record is Rattus norvegicus. The assay can be described thus: Inhibition of the GBL-induced increase in DOPA synthesis in rats.
The species entered for assay [7] is Mus musculus. The assay can be described thus: post-synaptic DA receptor antagonist activity was evaluated by inhibition of the apomorphine-induced stereotyped behavior in mice. inactive at below given dose. It is filed as functional. In a few lines:
as §1

For assay [8], the species on record is Mus musculus. In words: post-synaptic DA receptor antagonist activity was evaluated by inhibition of the apomorphine-induced stereotyped behavior in mice. 49% inhibition at single given dose. It is filed as functional. In a few lines:
as §1

Assay [9] is filed under the species Mus musculus. In words: post-synaptic DA receptor antagonist activity was evaluated by inhibition of the apomorphine-induced stereotyped behavior in mice. 51% inhibition at single given dose. It is filed as functional. In a few lines:
as §1

Assay [10] can be described thus: ratio between ED50 values of DA receptor antagonist activity and catalepsy. It is filed as functional.
Assay [11] is filed under the species Mus musculus. The assay can be described thus: Induction of catalepsy in mice. It is filed as functional.
For assay [12], the species on record is Rattus norvegicus. The assay can be described thus: Inhibition of the APO-induced stereotyped behavior in rats.
Assay [13] has as its target T1, Alpha-1 adrenergic receptor (Mus musculus). The assay can be described thus: Inhibition of noradrenaline lethal effects in mice as alpha-1 induced adrenoceptor antagonist activity. It is filed as functional.
The species entered for assay [14] is Mus musculus. In words: Inhibition of the GBL-induced increase in DOPA synthesis in mice; IA = inactive. It is filed as functional, organism-based.
For assay [15], the species on record is Mus musculus. The assay can be described thus: Inhibition of the GBL-induced increase in DOPA accumulation in mice(DA auto receptor agonist activity); IA = inactive. It is filed as functional, organism-based.
The species named for assay [16] is Mus musculus. In words: Induction of catalepsy in mice. It is filed as functional.

Molecules are shown by their SMILES. Activity calls are given as the source filed them. The calls are words filed in the database; no cut-off is given here.

T1 sequence (P97714 whole entry, looked up): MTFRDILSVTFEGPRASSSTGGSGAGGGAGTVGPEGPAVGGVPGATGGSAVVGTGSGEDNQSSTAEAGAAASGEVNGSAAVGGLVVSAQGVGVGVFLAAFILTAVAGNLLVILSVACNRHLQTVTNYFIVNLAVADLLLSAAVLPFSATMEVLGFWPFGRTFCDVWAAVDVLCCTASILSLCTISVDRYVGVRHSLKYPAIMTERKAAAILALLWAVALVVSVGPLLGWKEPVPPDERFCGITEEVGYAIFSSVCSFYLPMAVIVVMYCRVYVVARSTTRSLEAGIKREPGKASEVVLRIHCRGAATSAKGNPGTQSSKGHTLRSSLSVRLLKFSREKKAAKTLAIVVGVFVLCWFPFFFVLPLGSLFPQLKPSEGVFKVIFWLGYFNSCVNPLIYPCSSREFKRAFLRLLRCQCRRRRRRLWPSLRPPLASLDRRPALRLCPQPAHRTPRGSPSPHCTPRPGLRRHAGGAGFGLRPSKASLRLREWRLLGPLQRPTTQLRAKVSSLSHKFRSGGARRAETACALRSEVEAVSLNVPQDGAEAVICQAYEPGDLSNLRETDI
T1 sequence (P97717 whole entry, looked up): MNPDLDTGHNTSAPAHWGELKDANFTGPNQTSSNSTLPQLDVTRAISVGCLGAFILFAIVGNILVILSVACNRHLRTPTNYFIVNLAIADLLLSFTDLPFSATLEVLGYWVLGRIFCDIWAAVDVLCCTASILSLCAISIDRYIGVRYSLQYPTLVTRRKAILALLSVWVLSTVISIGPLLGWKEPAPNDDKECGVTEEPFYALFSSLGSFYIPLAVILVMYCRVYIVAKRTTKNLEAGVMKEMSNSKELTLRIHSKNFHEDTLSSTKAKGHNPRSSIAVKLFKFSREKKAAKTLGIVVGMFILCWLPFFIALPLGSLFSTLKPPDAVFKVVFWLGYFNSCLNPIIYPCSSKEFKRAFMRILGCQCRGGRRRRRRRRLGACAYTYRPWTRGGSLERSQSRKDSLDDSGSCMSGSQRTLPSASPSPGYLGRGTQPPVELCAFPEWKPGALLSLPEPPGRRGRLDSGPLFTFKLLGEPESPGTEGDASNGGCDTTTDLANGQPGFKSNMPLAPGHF
T1 sequence (P97718 whole entry, looked up): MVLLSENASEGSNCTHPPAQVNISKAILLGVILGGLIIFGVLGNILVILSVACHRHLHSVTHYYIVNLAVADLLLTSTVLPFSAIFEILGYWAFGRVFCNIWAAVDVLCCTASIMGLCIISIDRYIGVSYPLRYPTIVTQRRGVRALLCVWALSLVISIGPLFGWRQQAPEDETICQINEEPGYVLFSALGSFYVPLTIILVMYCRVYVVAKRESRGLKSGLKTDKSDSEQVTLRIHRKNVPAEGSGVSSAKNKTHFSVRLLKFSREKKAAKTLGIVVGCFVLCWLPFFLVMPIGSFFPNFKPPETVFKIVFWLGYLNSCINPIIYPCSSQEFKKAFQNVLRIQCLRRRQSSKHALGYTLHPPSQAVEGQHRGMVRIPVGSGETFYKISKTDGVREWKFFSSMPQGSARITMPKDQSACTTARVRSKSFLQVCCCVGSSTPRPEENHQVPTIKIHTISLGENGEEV

Regarding `Cc1c(Br)cccc1N1CCN(CCCCOc2ccc3ccc(O)nc3c2)CC1`, it took a dose of 2.1 µmol/kg to reach the 50% effect level in [1] (ED50).
For `O=C1CCc2ccc(OCCCCN3CCN(c4cccc(Cl)c4Cl)CC3)cc2N1` [ARIPIPRAZOLE], the ED50 is above 286 µmol/kg in assay [2]; above 22 µmol/kg in the assay filed under Mus musculus [3]; 11.8 µmol/kg in the assay listed under Rattus norvegicus [4]; 5.1 µmol/kg in the assay listed under Mus musculus [5]; 6.9 µmol/kg in the assay listed under Rattus norvegicus [6].
With `O=C1CCc2ccc(OCCCCN3CCN(c4ccc(Cl)cc4)CC3)cc2N1`, the median effective dose (ED50) in the assay listed under Mus musculus [7] was above 8 µmol/kg.
In the assay filed under Mus musculus [7], `O=C1CCc2ccc(OCCCCN3CCN(c4ccc(Cl)cc4Cl)CC3)cc2N1` gave an ED50 above 7 µmol/kg.
As for `Cc1cccc(N2CCN(CCCOc3ccc4c(c3)NC(=O)CC4)CC2)c1C`, the median effective dose (ED50) in assay [1] was determined as 26 µmol/kg.
Turning to `Cc1c(F)cccc1N1CCN(CCCCOc2ccc3c(c2)NC(=O)CC3)CC1`, it took a dose of 7.2 µmol/kg to reach the 50% effect level in the assay listed under Mus musculus [8] (ED50).
As for `Cc1cc(Br)ccc1N1CCN(CCCCOc2ccc3c(c2)NC(=O)CC3)CC1`, the 50% effective dose (ED50) in the assay listed under Mus musculus [9] worked out at 21 µmol/kg.
In the case of `Cc1cccc(N2CCN(CCCCOc3ccc4ccc(O)nc4c3)CC2)c1C`, the 50% effective dose (ED50) in [2] was above 156 µmol/kg; in assay [1] it was 3.4 µmol/kg; in the assay listed under Mus musculus [5] it was 3.9 µmol/kg; in the assay filed under Mus musculus [11] it was 10.5 µmol/kg. Also, the Ratio in [10] amounted to 3.1.
For the compound `Cc1c(Cl)cccc1N1CCN(CCCCOc2ccc3ccc(O)nc3c2)CC1`, the 50% effective dose (ED50) in assay [2] is above 299 µmol/kg; in assay [1], 2.8 µmol/kg; in the assay listed under Mus musculus [5] it was 20.1 µmol/kg; in the assay filed under Mus musculus [11], 12.6 µmol/kg. For the same compound, in assay [10], the Ratio is 4.5.
For the compound `Cc1cccc(N2CCN(CCCOc3ccc4ccc(O)nc4c3)CC2)c1C`, the Ratio in [10] was above 1.4. Also, the ED50 is 41.3 µmol/kg in assay [1]; 1860 µmol/kg in the assay filed under Rattus norvegicus [12]; 3.5 µmol/kg in the assay listed under Mus musculus [5]; 151 µmol/kg in [13]; 15.1 µmol/kg in the assay filed under Rattus norvegicus [6].
For `Cc1c(O)cccc1N1CCN(CCCCOc2ccc3c(c2)NC(=O)CC3)CC1`, the median effective dose (ED50) in the assay filed under Mus musculus [3] (read-out: ED50) was above 8 µmol/kg.
As for `O=C1CCc2c(cccc2OCCCCN2CCN(c3cccc(Cl)c3Cl)CC2)N1`, the ED50 in the assay filed under Mus musculus [3] (read-out: ED50) was above 22 µmol/kg.
In turn, `O=C1CCc2cc(OCCCCN3CCN(c4cccc(Cl)c4Cl)CC3)ccc2N1` came in with a median effective dose (ED50) in the assay filed under Mus musculus [7] above 22 µmol/kg.
Consider `Cc1c(Cl)cccc1N1CCN(CCCCOc2ccc3c(c2)NC(=O)CC3)CC1`, for which the 50% effective dose (ED50) was 3.5 µmol/kg in the assay filed under Mus musculus [5], 5.6 µmol/kg in the assay listed under Mus musculus [11] and above 299 µmol/kg in assay [13].
With `O=C(CCCN1CCC(O)(c2ccc(Cl)cc2)CC1)c1ccc(F)cc1` [HALOPERIDOL], the ED50 entry in the assay listed under Mus musculus [14] and in the assay filed under Mus musculus [15] was “inactive” each time. Moreover, the results for the ED50 (in the assay listed under Rattus norvegicus [4]; in the assay listed under Mus musculus [11]; in assay [13]) were 1.1 µmol/kg, 0.9 µmol/kg and above 341 µmol/kg, respectively.
Turning to `CN(C)CCCN1c2ccccc2Sc2ccc(Cl)cc21` [CHLORPROMAZINE], the ED50 entry in the assay listed under Mus musculus [14] and in the assay listed under Mus musculus [15] was “inactive” each time. Besides, the ED50 in the assay listed under Rattus norvegicus [4] amounted to 28.4 µmol/kg; in [13], 19.7 µmol/kg.
Turning to `O=C1CCc2ccc(OCCCCN3CCN(c4cc(Cl)cc(Cl)c4Cl)CC3)cc2N1`, the values for the ED50 (in the assay listed under Mus musculus [5]; in [13]) were above 21 µmol/kg and above 265 µmol/kg, respectively.
On to `Cc1cccc(N2CCN(CCCCOc3ccc4c(c3)NC(=O)CC4)CC2)c1C`, for which the ED50 in [2] is above 314 µmol/kg; in the assay filed under Mus musculus [5] it was 9.1 µmol/kg; in the assay filed under Mus musculus [11] it was 13.5 µmol/kg.
On to `CC(=O)Nc1cccc(N2CCN(CCCCOc3ccc4c(c3)NC(=O)CC4)CC2)c1C`, for which the ED50 in the assay listed under Mus musculus [7] is above 25 µmol/kg.
In the assay listed under Mus musculus [5], `Cc1c(Br)cccc1N1CCN(CCCCOc2ccc3c(c2)NC(=O)CC3)CC1` yielded an ED50 of 1.3 µmol/kg.
With `N#Cc1ccccc1N1CCN(CCCCOc2ccc3c(c2)NC(=O)CC3)CC1`, in the assay filed under Mus musculus [3] (read-out: ED50), the ED50 was above 23 µmol/kg.
On to `Cc1cccc(N2CCN(CCCCOc3ccc4c(c3)NC(=O)CC4)CC2)c1Cl`, for which the ED50 was above 150 µmol/kg in assay [2], 1.4 µmol/kg in the assay filed under Mus musculus [16] and above 23 µmol/kg in the assay listed under Mus musculus [5].
As for `O=C1CCc2ccc(OCCCCN3CCN(c4ccccc4[N+](=O)[O-])CC3)cc2N1`, the 50% effective dose (ED50) in the assay listed under Mus musculus [7] is above 7 µmol/kg.
Turning to `O=C1CCc2ccc(OCCCCN3CCN(c4ccc(Cl)c(Cl)c4)CC3)cc2N1`, the ED50 in the assay filed under Mus musculus [3] (read-out: ED50) was above 7 µmol/kg.
The compound `Cc1ccc(Cl)cc1N1CCN(CCCCOc2ccc3c(c2)NC(=O)CC3)CC1` showed an ED50 in the assay listed under Mus musculus [7] above 23 µmol/kg.
Consider `Oc1ccc2ccc(OCCCCN3CCN(c4cccc(Cl)c4Cl)CC3)cc2n1`, for which the ED50 in assay [2] is above 287 µmol/kg; in [1], 0.9 µmol/kg; in the assay filed under Mus musculus [5], above 22 µmol/kg.
`Cc1c(N)cccc1N1CCN(CCCCOc2ccc3c(c2)NC(=O)CC3)CC1` gave an ED50 in the assay filed under Mus musculus [7] above 25 µmol/kg.
On the same count and under the same terms, in the case of `Cc1c(Cl)cccc1N1CCN(CCCCCOc2ccc3c(c2)NC(=O)CC3)CC1` it was above 23 µmol/kg.
Turning to `Cc1c(N2CCN(CCCCOc3ccc4c(c3)NC(=O)CC4)CC2)cccc1[N+](=O)[O-]`, the Ratio in [10] is 8.7. The ED50 in assay [1] is 0.7 µmol/kg; in the assay listed under Mus musculus [5], above 23 µmol/kg; in the assay listed under Mus musculus [11], 5.9 µmol/kg; in [13], above 146 µmol/kg.
In the case of `Cc1ccc(N2CCN(CCCCOc3ccc4c(c3)NC(=O)CC4)CC2)cc1Cl`, the median effective dose (ED50) in the assay filed under Mus musculus [7] is above 7 µmol/kg.
With `CCOc1ccccc1N1CCN(CCCCOc2ccc3ccc(O)nc3c2)CC1`, the results for the ED50 (in [2]; in assay [1]; in the assay filed under Mus musculus [5]) were above 127 µmol/kg, 0.24 µmol/kg and above 20 µmol/kg, respectively.
With `Nc1ccccc1N1CCN(CCCCOc2ccc3c(c2)NC(=O)CC3)CC1`, the 50% effective dose (ED50) in the assay filed under Mus musculus [3] (read-out: ED50) was above 25 µmol/kg.
For `O=C1CCc2ccc(OCCCCN3CCN(c4ccccc4)CC3)cc2N1`, in the assay filed under Mus musculus [7], the ED50 is above 28 µmol/kg.
Take `Cc1c(C#N)cccc1N1CCN(CCCCOc2ccc3c(c2)NC(=O)CC3)CC1`: in [1], it took a dose of 4.1 µmol/kg to reach the 50% effect level (ED50).
As to `O=C1CCc2ccc(OCCCCN3CCN(c4cc(Cl)cc(Cl)c4)CC3)cc2N1`, the results for the ED50 (in assay [2]; in the assay listed under Mus musculus [5]) were above 256 µmol/kg and above 22 µmol/kg, respectively.
For `O=C1CCc2ccc(OCCCCN3CCN(c4c(Cl)cccc4Cl)CC3)cc2N1`, the ED50 in the assay filed under Mus musculus [3] (read-out: ED50) is above 7 µmol/kg.
On to `Cc1cccc(N2CCN(CCCCOc3ccc4c(c3)NC(=O)CC4)CC2)c1Br`, for which the median effective dose (ED50) in the assay filed under Mus musculus [5] was above 21 µmol/kg.
On to `CCOc1ccccc1N1CCN(CCCCOc2ccc3c(c2)NC(=O)CC3)CC1`, for which the ED50 was found to be 0.65 µmol/kg in the assay filed under Mus musculus [5], 4.4 µmol/kg in the assay listed under Mus musculus [11] and 7 µmol/kg in assay [13].

A word on the ED50: it is the dose that gives a 50% effect, or the effect in half of the subjects.
